Source: ChEMBL document CHEMBL4145466, “Design, synthesis, and biological evaluation of novel combretastatin A-4 thio derivatives as microtubule targeting agents” (Eur J Med Chem, 2018)

Columns and labels:
A-431 = experiment: Cytotoxicity against human A431 cells after 48 hrs by MTT assay; assay type: functional, cell-based; conditions: A-431, 48 h
Procedure, shortened: (§1)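 Cells in DMEM with 10% FBS were plated at 2 × 10^4 per well and left overnight, then treated for 48 h at 0.6–20 µM (six concentrations) from 10 mM DMSO stocks. MTT was added for 2 h, and formazan was dissolved in DMSO and read at 570 nm. Viability was expressed as % of control, with IC50 taken from dose-response curves. Results are mean ± SD of three independent experiments.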

HeLa = experiment: Cytotoxicity against human HeLa cells after 48 hrs by MTT assay; assay type: functional, cell-based; procedure, shortened: as §1
MCF7 = experiment: Cytotoxicity against human MCF7 cells after 48 hrs by MTT assay; assay type: functional, cell-based; conditions: MCF7, 48 h; procedure, shortened: as §1
MDA-MB-231 = experiment: Cytotoxicity against human MDA-MB-231 cells after 48 hrs by MTT assay; assay type: functional, cell-based; conditions: MDA-MB-231, 48 h; procedure, shortened: as §1
A549 = experiment: Cytotoxicity against human A549 cells after 48 hrs by MTT assay; assay type: functional, cell-based; conditions: A549, 48 h
SK-OV-3 = experiment: Cytotoxicity against human SKOV3 cells after 48 hrs by MTT assay; assay type: functional, cell-based; conditions: SK-OV-3, 48 h; procedure, shortened: as §1
HaCaT = experiment: Cytotoxicity against human HaCaT cells after 48 hrs by MTT assay; assay type: cell-based; procedure, shortened: as §1
[1] = Cytotoxicity against human CCD39Lu cells after 48 hrs by MTT assay; assay type: cell-based; procedure, shortened: as §1
[2] = Inhibition of porcine tubulin polymerization after 1 hr by spectrophotometric analysis; set-up: species or system Sus scrofa
Procedure, shortened: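 Polymerization was started by shifting from 4 °C to 37 °C, and absorbance was followed at 37 °C for 60 min. The vehicle served as control.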

Structure (SMILES)	IC50 [2]	IC50 (A-431)	IC50 (HeLa)	IC50 (MCF7)	IC50 (MDA-MB-231)	IC50 (A549)	IC50 (SK-OV-3)	IC50 (HaCaT)	IC50 [1]
COc1cc(-c2ncoc2-c2cc(Br)c(SC)c(OC)c2)cc(OC)c1OC	> 10 µM	> 20 µM	> 20 µM	1.42 µM	17.9 µM	> 20 µM	> 20 µM	16.7 µM	> 20 µM
COc1cc(-c2c(-c3cc(Br)c(OC)c(OC)c3)ncn2C)ccc1SC	> 10 µM	13.6 µM	> 20 µM	2.2 µM	15.5 µM	> 20 µM	> 20 µM	> 20 µM	19.3 µM
COc1ccc(-c2c(-c3cc(OC)c(SC)c(OC)c3)ncn2C)cc1O	6.67 µM	0.43 µM	0.39 µM	1.63 µM	0.39 µM	> 20 µM	1.72 µM	0.5 µM	> 20 µM
COc1ccc(-c2ocnc2-c2cc(OC)c(OC)c(OC)c2)cc1S	2.97 µM	1.22 µM	4.44 µM	2.11 µM	2.87 µM	> 20 µM	3.18 µM	1.28 µM	> 20 µM
COc1ccc(-c2ocnc2-c2cc(Br)c(OC)c(OC)c2)cc1OC	4.8 µM	12.3 µM	0.07 µM	6.1 µM	7.83 µM	0.5 µM	0.26 µM	10.1 µM	> 20 µM
COc1cc(-c2ncoc2-c2ccccc2SC)cc(OC)c1OC	0.86 µM	> 20 µM	7.33 µM	1.43 µM	> 20 µM	> 20 µM	> 20 µM	> 20 µM	> 20 µM
COc1cc(/C=C\c2ccccc2SC)cc(OC)c1OC	> 10 µM	8.22 µM	11.7 µM	2.35 µM	14.2 µM	> 20 µM	14.1 µM	12.8 µM	> 20 µM
COc1cc(-c2ncn(C)c2-c2cc(Br)c(SC)c(OC)c2)cc(OC)c1OC	> 10 µM	16.6 µM	8.18 µM	2.51 µM	> 20 µM	> 20 µM	> 20 µM	> 20 µM	6.13 µM

More lines, main results first:

IC50 [2]	Structure (SMILES)	IC50 (A-431)	IC50 (HeLa)	IC50 (MCF7)	IC50 (MDA-MB-231)	IC50 (A549)	IC50 (SK-OV-3)	IC50 (HaCaT)	IC50 [1]
1.62 µM	COc1cc(-c2ocnc2-c2cc(OC)c(OC)c(OC)c2)ccc1SC	0.43 µM	0.645 µM	0.6 µM	0.85 µM	> 20 µM	1.48 µM	0.43 µM	> 20 µM
> 10 µM	COc1ccc(-c2c(-c3cc(Br)c(OC)c(OC)c3)ncn2C)cc1SC	> 20 µM	> 20 µM	5.24 µM	> 20 µM	> 20 µM	> 20 µM	> 20 µM	> 20 µM
> 10 µM	COc1cc(/C=C\c2cccc(OC)c2SC)cc(OC)c1OC	3.61 µM	6.18 µM	0.65 µM	11.7 µM	> 20 µM	14.5 µM	9.56 µM	> 20 µM
> 10 µM	COc1cc(/C(=C\c2cccc(OC)c2SC)C(=O)O)cc(OC)c1OC	> 20 µM	> 20 µM	0.95 µM	> 20 µM	> 20 µM	> 20 µM	> 20 µM	> 20 µM
1.54 µM	COc1cc(-c2ocnc2-c2cc(Br)c(OC)c(OC)c2)ccc1SC	0.41 µM	0.44 µM	2.48 µM	0.76 µM	> 20 µM	1.03 µM	0.26 µM	> 20 µM
> 10 µM	COc1cc(/C(=C\c2ccccc2SC)C(=O)O)cc(OC)c1OC	> 20 µM	> 20 µM	1.84 µM	> 20 µM	> 20 µM	> 20 µM	> 20 µM	> 20 µM
> 10 µM	COc1cc(-c2ncn(C)c2-c2ccccc2SC)cc(OC)c1OC	> 20 µM	> 20 µM	2.29 µM	> 20 µM	> 20 µM	> 20 µM	> 20 µM	> 20 µM
